# Screening data deposited in PubChem BioAssay by several laboratories.
# G6PDH counter: counter-screen for G6PDH assay hits: L. mesenteroides G6PDH inhibition; Purified L. mesenteroides G6PDH, diaphorase/resazurin coupled fluorescence, 45 min; AID 1020; inhibition, % at 5 µM; actives 0.12% (n = 200,000); in the data active = inhibition above about 50%
# HKDC1 inh: blocks human hexokinase HKDC1 activity | recombinant HKDC1, G6PDH/diaphorase resazurin coupled fluorescence | inhibition, % at 20 µM | actives 0.16% (n = 340,000);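 active = inhibition above about 35% when tested at 20 µM, limit read from the data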;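 also: plate controls were DMSO wells with enzyme for no effect and DMSO wells lacking enzyme for full effect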
#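 Assay system – recombinant HKDC1 (HK5) hexokinase enzyme, produced in-house · Input – HKDC1 at 5 µg/mL · Reagent – glucose plus 1 mM ATP as hexokinase substrates · Timing – 90 min reaction incubation at room temperature, dark · Measured by – G6PDH/diaphorase-coupled fluorescence, 1 mM NADP, 100 µM resazurin, 525/613 nm · Benchmarks – DMSO-enzyme wells negative, buffer-substituted wells positive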
# p97 inhibitor: human p97 ATPase inhibition; actives 0.42% (n = 220,000); P55072; recombinant p97 ATPase, Kinase-Glo ATP luminescence, 3 h; inhibition, % at 8 µM; in the data active = inhibition above about 15%;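 also: 0% = DMSO vehicle and 100% = wells lacking enzyme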
# Target sequence (P55072 whole entry, looked up): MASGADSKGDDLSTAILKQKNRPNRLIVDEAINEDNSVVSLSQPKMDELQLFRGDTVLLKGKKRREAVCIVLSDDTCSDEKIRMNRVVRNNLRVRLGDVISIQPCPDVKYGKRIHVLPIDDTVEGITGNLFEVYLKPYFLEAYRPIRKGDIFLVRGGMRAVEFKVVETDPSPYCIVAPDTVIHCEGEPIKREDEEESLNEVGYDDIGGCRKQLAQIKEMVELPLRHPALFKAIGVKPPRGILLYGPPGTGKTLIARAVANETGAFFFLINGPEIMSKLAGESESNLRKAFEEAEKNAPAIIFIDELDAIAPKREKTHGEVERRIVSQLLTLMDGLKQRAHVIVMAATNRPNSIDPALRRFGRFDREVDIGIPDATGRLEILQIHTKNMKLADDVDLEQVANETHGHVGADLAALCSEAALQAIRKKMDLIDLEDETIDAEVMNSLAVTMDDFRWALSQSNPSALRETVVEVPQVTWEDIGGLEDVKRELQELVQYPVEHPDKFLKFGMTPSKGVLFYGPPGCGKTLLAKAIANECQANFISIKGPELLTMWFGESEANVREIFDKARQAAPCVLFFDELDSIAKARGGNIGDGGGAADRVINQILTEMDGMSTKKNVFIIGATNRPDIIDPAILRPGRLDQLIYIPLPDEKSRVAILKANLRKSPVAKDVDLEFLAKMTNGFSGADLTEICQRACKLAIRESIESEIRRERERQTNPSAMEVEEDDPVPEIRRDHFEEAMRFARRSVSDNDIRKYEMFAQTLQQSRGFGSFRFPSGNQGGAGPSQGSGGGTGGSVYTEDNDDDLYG
# UBC9 SUMO inh: inhibitors of human SUMOylation (UBC9). inhibition, % at 35 µM. P63279. HTRF SUMOylation assay, SAE1/SAE2 + UBC9, in vitro. actives 0.36% (n = 290,000); in the data active = inhibition above about 50%, passing the limit was not always enough
# Diaph inh CS: inhibits diaphorase or chemically oxidizes, flagging diaphorase assay artifacts; diaphorase resazurin-to-resorufin fluorescence, NADH, 16 min; bacterial (C. kluyveri) enzyme, not human; inhibition, % at 20 µM; actives 0.69% (n = 190,000);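 active = primary screen inhibition at 20 µM above a set limit, cut at about 50% in these data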;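 also: plate controls were DMSO with full reaction for no effect and wells lacking NADH for full effect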
#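 Assay system: diaphorase enzyme from Clostridium kluyveri; Input: enzyme working solution with 0.14 U/mL diaphorase; Timing: 16 min at room temperature; Technique: resorufin fluorescence, excitation 544 nm, emission 590 nm; Benchmarks: positive control minus NADH, DMSO neutral control.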
# p97 inh conf: human p97 ATPase inhibition, confirmation. inhibition, % at 8 µM. shares compounds with p97 inhibitor. recombinant p97 ATPase, Kinase-Glo ATP luminescence. AID 1517. actives 44% (n = 760);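 active = percent inhibition of p97 ATPase above a set limit, the primary screen's mean plus 3 SD, cut at about 15% in these data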;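 also: 0% = DMSO wells and 100% = wells lacking p97 protein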
# * marks the source's active call; other numbers are inactive results; · = not tested or not shown. This is a sample that favours compounds with a hit; in the whole collection about 0.95% have one here.
SMILES,G6PDH counter,HKDC1 inh,p97 inhibitor,UBC9 SUMO inh,Diaph inh CS,p97 inh conf
O=C(O)CCCNc1cc(N2CCN(C(=O)c3ccco3)CC2)c2noc3c2c1C(=O)c1ccccc1-3,·,22.1,·,-25.3,·,·
CCOC(=O)c1ccc(N(C(=O)c2cnccn2)C(C(=O)NC2CCCCC2)c2cn(C)nc2C)cc1 (centres undefined),8.4,-5.7,22.3*,13.4,-17.8,8.9
Cc1cc(C)n(CC(C)(O)c2ccccc2)n1 (centres undefined),·,-2.9,·,·,·,·
N#CC1=C2SCN(c3ccccc3)CN2C(=O)CC1c1c(Cl)cccc1Cl (centres undefined),0.3,7.4,16.5*,8.1,50.9*,4.2
COc1ccccc1C(=O)N/C(=C\c1ccc(Br)cc1)C(=O)NCCC(=O)O,21.6,-10.8,16.3*,18.0,22.6,2.0
Cn1c(-c2ccccc2)c(/C=N/NC(=O)c2ccc(O)cc2)c2ccccc21,·,-6.8,17.0*,-9.9,·,27.6*
NNc1nc2c(-c3ccc(Cl)cc3)nnn2c2ccccc12,-1.1,0.9,2.0,19.7,5.6,·
COc1ccc(CCN=C(NS(=O)(=O)c2ccccc2)c2ccccc2)cc1OC,2.1,-5.0,0.6,3.7,-4.3,·
COCCN1C(=O)N[C@@H](c2ccccc2)[C@H](C(=O)OC)[C@H]1C,·,-0.5,·,·,·,·
COc1ccc(NC(=O)COC(=O)CC2Sc3ccccc3NC2=O)cc1 (centres undefined),·,-1.4,·,·,·,·
COc1cc2c(cc1OC)C1=C(C#N)CCC(=NC(=O)c3ccco3)N1CC2,4.3,-8.1,2.0,5.0,-5.6,·
N#Cc1c(N)n(CCCN2CCOCC2)c2nc3ccccc3nc12,6.9,7.1,5.1,31.3,14.5,·
C/C(=N/NC(=O)c1ccccc1)c1ccc(NC(=O)C(F)(F)F)cc1,19.2,-5.3,-4.0,-9.7,-2.1,·
COc1ccc(C2CC(c3ccc(Cl)cc3)=NN2C(C)=O)cc1 (centres undefined),·,-1.9,·,14.6,·,·
COc1ccc2c(c1)c(/C=N/Nc1nc3ccccc3[nH]1)c(C)n2C,·,-11.6,32.7*,-36.6,·,10.6
Cc1ccc(S(=O)(=O)CCC(=O)OCC(=O)c2c(C)[nH]c3ccccc23)cc1,-20.0,5.8,20.5*,3.2,9.0,14.2
Nc1cc2nn(-c3ccccc3)nc2cc1Cl,54.9*,21.6,19.0*,78.0*,81.2*,8.9
COc1ccc(Cl)cc1NC(=O)CN(C)C(=O)c1cc2c(s1)CCCC2,·,4.7,·,·,·,·
CC1N(C(=O)N2CCOCC2)CCN1S(=O)(=O)c1ccc(Cl)cc1 (centres undefined),·,-6.0,·,12.9,·,·
O=c1/c(=C/c2ccccn2)sc2nc3ccccc3n12,-7.1,-0.5,4.4,13.6,15.4,·
O=C(Nc1ncccc1O)c1ccc(Oc2ccccc2)cc1,·,-2.3,·,-4.7,·,·
COc1cccc(CC(=S)N2CCOCC2)c1,24.3,-8.3,15.7*,24.0,14.4,7.9
Cn1cccc1CC(=O)N/N=C/c1ccco1,·,-3.8,17.2*,16.0,·,11.8
C#CCOCCOCCOCCNc1nc(N2CCN(C(=O)[C@H](Cc3ccc(O)cc3)n3cc([C@@H](N)CC(C)C)nn3)CC2)nc(N2CCN(C(=O)[C@H](Cc3ccc(O)cc3)n3cc([C@@H](N)CC(C)C)nn3)CC2)n1,12.6,·,18.2*,-7.4,-12.8,13.7
Cc1onc(-c2ccccc2)c1C(=O)NC(=S)NNC(=O)c1ccncc1,0.3,7.3,4.7,13.5,16.2,·
SMILES,G6PDH counter,HKDC1 inh,p97 inhibitor,UBC9 SUMO inh,Diaph inh CS,p97 inh conf
CN(C)S(=O)(=O)c1cccc(NC(=S)Nc2cccc3cnccc23)c1,·,11.0,27.9*,99.4*,·,13.6
Clc1nc2c(-c3ccccc3)nnn2c2ccccc12,·,13.5,16.7*,35.8,·,25.5*
COc1ccc(Nc2nc3ccccc3nc2NS(=O)(=O)c2cccs2)c(OC)c1,·,-1.6,23.8*,27.9,·,29.3*
O=C(N/N=C/c1cccs1)c1cc(-c2cccc3ccccc23)n[nH]1,-64.1,-10.0,16.5*,-10.7,24.7,26.9*
O=C(C[n+]1cnn(CC(=O)c2ccc(Cl)cc2Cl)c1)c1ccc([N+](=O)[O-])cc1,-23.2,-22.7,16.8*,-3.0,-15.5,3.0
O=C(N/N=C/c1c(O)n(-c2ccc(Cl)cn2)c(=O)c2ccccc12)C1CC1,-0.5,-9.5,7.2,21.3,33.2,·
CCOc1ccc(CNc2ccc(N3CCN(Cc4ccccc4)CC3)cc2)cc1,·,3.3,·,2.8,·,·
Cc1ccc(C(=O)NC(C#N)=C(Cl)Cl)cc1,7.3,6.4,21.9*,1.9,-7.0,21.1*
